eIF4E-4G inh: inhibitors of eIF4E and eIF4G interaction in translation initiation. P63073+Q04637. TR-FRET eIF4E-eIF4GI(517-606) binding, 2 h. inhibition, % at 21.7 µM. 220,000 tested, 0.37% active. AID 782;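 active = inhibition above about 30%, limit read from the data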;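 note: 0% = full FRET control wells and 100% = background wells lacking eIF4GI fragment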
14-3-3 Bad PPI: disrupts binding of bovine 14-3-3 zeta to phospho-Bad peptide. P63103. TR-FRET 14-3-3zeta/Dy647-pBad peptide displacement, 1 h. inhibition, % at 21.7 µM. 220,000 tested, 0.71% active. AID 781;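 active = inhibition above about 70%, limit read from the data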;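 note: 0% = full 14-3-3 plus peptide FRET controls and 100% = background without 14-3-3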
Biofilm kill mix: mixture kills Candida albicans biofilm cells | C. albicans biofilm persisters + clotrimazole, fluorescence viability; primary screen in compound mixtures of four per well | inhibition, % at 7.6 µM | 120,000 tested, 0.02% active | AID 1242;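 active = inhibition above 30.3% in the primary screen of four-compound pools, then above 30% when the compound was retested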;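 note: compounds exposed to preformed 24 h biofilms for 48 h; 0% = untreated biofilm control and 100% = clotrimazole plus chlorhexidine kill blank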
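Assay system: C. albicans biofilms / Medium: RPMI/MOPS medium, pH 7.0 / Schedule: biofilm formation 24 h, compound exposure 48 h, 37 °C / Measured by: Alamar Blue fluorescence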
Hck-Nef inh: inhibitors of human Hck kinase activated by Nef | P08631 | Recombinant Hck-YEEI plus Nef, Z-Lyte FRET kinase assay | inhibition, % at 20 µM | 220,000 tested, 0.68% active;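 active = Hck-Nef kinase inhibition above about 50%, limit read from the data; inactive = inhibition below that limit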;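 note: 0% = DMSO with Hck plus Nef and 100% = Hck alone without Nef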
p97 ATPase inh: inhibitors of human p97 ATPase; recombinant p97 ATPase, Kinase-Glo ATP luminescence, 3 h; AID 1481; P55072; 220,000 tested, 0.42% active; inhibition, % at 8 µM; in the data active = inhibition above about 15%;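 note: 0% = DMSO vehicle and 100% = wells lacking enzyme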
Target sequence (P55072 whole entry, looked up): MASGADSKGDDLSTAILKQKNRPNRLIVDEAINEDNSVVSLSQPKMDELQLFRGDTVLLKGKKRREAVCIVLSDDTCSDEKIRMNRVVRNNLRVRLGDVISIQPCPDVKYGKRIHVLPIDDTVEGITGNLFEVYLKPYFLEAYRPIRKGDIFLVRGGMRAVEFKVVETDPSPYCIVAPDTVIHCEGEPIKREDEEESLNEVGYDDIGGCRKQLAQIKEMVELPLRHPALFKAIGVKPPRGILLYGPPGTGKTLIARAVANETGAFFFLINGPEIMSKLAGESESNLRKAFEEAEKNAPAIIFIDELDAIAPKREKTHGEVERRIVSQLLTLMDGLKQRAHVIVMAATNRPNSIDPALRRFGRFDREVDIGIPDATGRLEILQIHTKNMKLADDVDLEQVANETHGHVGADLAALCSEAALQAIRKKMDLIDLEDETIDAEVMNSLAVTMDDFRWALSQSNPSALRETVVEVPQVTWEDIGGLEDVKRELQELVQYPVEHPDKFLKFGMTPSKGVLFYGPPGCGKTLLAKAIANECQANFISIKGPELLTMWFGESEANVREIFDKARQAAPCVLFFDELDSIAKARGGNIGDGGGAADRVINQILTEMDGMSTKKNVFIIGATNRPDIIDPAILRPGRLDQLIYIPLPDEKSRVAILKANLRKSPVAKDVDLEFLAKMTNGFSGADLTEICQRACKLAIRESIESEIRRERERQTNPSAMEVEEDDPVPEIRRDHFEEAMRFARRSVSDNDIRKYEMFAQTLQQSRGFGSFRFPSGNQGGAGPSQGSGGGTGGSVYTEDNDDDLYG
PERK inh: human PERK inhibition, primary cell-based screen; Q9NZJ5; CHO PERK-DD fusion, SEAP luminescence translation reporter; inhibition, % at 5.6 µM; 220,000 tested, 0.17% active; AID 1416;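 active = inhibition above the mean inhibition of all tested compounds plus 3 SD, set separately per screening campaign, cut at about 2.9% in these data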;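 note: PERK kinase domain activated by AP20187 dimerizer at 100 nM; 0% = DMSO with dimerizer and 100% = rapamycin at 8.4 µM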
Starred values were filed as active, the others as inactive; x = no result given; [ ] = another dose, or the depositor's remark. In the library only some 2.2% were active in any assay of this set; here they are far more common.

SMILES	eIF4E-4G inh	14-3-3 Bad PPI	Biofilm kill mix	Hck-Nef inh	p97 ATPase inh	PERK inh
O=C(Nc1nnc(SCc2ccc(F)cc2)s1)c1ccc2ncsc2c1	54.4*	80.3*	11.3	4.1	5.5	1.2
COc1ccccc1NC(=O)C(=O)N/N=C/c1ccc([N+](=O)[O-])s1	-4.3	84.4*	2.9	22.9	5.0	0.6
Cc1ccccc1NC(=O)CSCC(=O)Nc1ccccc1C	-9.1	-6.8	x	11.6	-2.3	0.3
Cc1ccc(C(=O)Nc2cccc(-c3nc4ncccc4o3)c2)cc1	0.0	1.9	20.9	15.6	1.6	-1.8
CC(=O)C1=C(c2ccccc2)OC(N)=C(C#N)C1c1ccc(O)cc1 (stereo not drawn)	51.0*[fluorescence artefact?]	-15.3	10.1	3.9	1.1	1.1
CCN(CC)c1nc(SCC(=O)O)nc(N(CC)CC)n1	7.0	9.2	x	2.1	14.6*	1.6
CN1CCN(Cc2cccc(Oc3ccccc3)c2)CC1	13.4	70.4*	x	-1.8	-2.7	0.0
O=C(C=C=Nc1ccccc1)C(=O)N=C=Cc1ccccc1	-7.3	-15.0	10.1	7.7	11.5	-1.0
O=C(Nc1ccc(Cl)cc1)NN1CC(=O)N(c2cccc(C(F)(F)F)c2)CC1=O	0.2	-1.9	23.7	20.1	-1.4	-0.5
Cc1cc(C)n(CCC(=O)N/N=C/c2ccc(Br)c([N+](=O)[O-])c2)n1	3.5	5.1	15.5	19.6	-5.1	0.8
CCOC(=O)c1cc(=O)c2c([N+](=O)[O-])ccc(OC)c2o1	15.8	-3.8	12.9	0.0	2.9	0.4
c1coc(CSc2ncnc3c2oc2ccccc23)c1	-3.9	-1.7	31.7	12.6	1.2	0.3
O=C(O)c1ccccc1CSc1nnc2c(n1)[nH]c1ccccc12	-0.5	-12.5	12.8	-3.4	9.8	3.1*
COc1ccc(CN2C(=O)c3cccnc3C2Nc2cc(Cl)ccc2OC)cc1 (stereo not drawn)	98.8*	95.5*[fluorescence artefact?]	x	-0.4	3.2	-0.5
CN(C)CCNc1nc2sc3c(c2c(=O)n1-c1ccccc1)CCCCC3	79.0*	-6.8	10.7	15.9	3.8	-1.5
CCNC(=O)NC(=O)COC(=O)c1ccccc1SCC(=O)NC(=O)NCC	-2.0	0.0	x	109.3*	-0.8	1.9
COC(=O)c1cc(NC2c3ncccc3C(=O)N2Cc2ccccc2)cc(C(=O)OC)c1 (stereo not drawn)	4.0	4.2	x	-0.5	-3.0	-0.8
Cc1ccc(Cl)cc1NC(=O)COC(=O)c1ccc(COc2ccc3c(C)cc(=O)oc3c2)cc1	24.7	78.1*	5.5	0.1	-6.6	-0.4
CC(=O)NNS(=O)(=O)c1ccc(-c2cc(C(F)(F)F)n(C)n2)s1	5.3	-1.2	3.3	1.0	7.1	0.6
O=C(O)CC(C(=O)O)N1C(=O)/C(=C/C=C/c2ccco2)SC1=S (stereo not drawn)	32.1*	74.4*	11.5	71.4*	12.9	2.1
CNS(=O)(=O)c1cnccc1N1CCN(c2cccc(C(F)(F)F)c2)CC1	-8.1	-6.4	x	-2.0	4.3	-0.1
CCc1c(C)c2ccc(O)c(CN(C)C)c2oc1=O	1.5	-18.7	x	59.1*	-1.1	0.2
O=C(O)C(Cc1ccccc1)N1C(=O)/C(=C/c2cccnc2)SC1=S (stereo not drawn)	1.9	2.0	-4.5	-4.1	11.1	2.0
N#Cc1c(N)n(-c2cccc(O)c2)c2nc3ccccc3nc12	4.4	1.1	3.8	72.4*	7.4	0.2
COc1ccc(C(=O)NNC(=O)C(Cc2ccc(O)cc2)NC(=O)c2ccccc2NC(=O)c2ccc(OC)cc2)cc1 (stereo not drawn)	7.0	42.0	10.4	22.4	4.3	0.2
SMILES	eIF4E-4G inh	14-3-3 Bad PPI	Biofilm kill mix	Hck-Nef inh	p97 ATPase inh	PERK inh
COc1ccc(Nc2nnc(-c3ccc(O)cc3)c3ccccc23)cc1	-2.1	0.7	15.4	15.4	7.6	0.9
Cc1cccc(NC(=O)CN2C(=O)S/C(=C\c3ccc(O)c([N+](=O)[O-])c3)C2=O)c1	-4.5	1.3	11.2	61.0*	1.4	0.2
Cc1noc(C)c1COc1ccc(C(=O)OC(C)C(=O)Nc2ccc(S(=O)(=O)N3CCOCC3)cc2)cc1 (stereo not drawn)	0.8	11.2	11.7	0.9	-3.0	0.1
O=S(=O)(c1cccs1)N1CCN(CC(O)COC2CCCc3ccccc32)CC1 (stereo not drawn)	0.4	78.8*	x	2.4	-0.6	0.4
COCCN(CCOC)Cc1c(O)ccc2c3c(c(=O)oc12)CCC3	-9.6	-3.9	x	72.0*	2.2	-1.1
Cc1cc(C)n(CCC(=O)N=Nc2c(O)[nH]c3ccc(Br)cc23)n1	-1.0	-3.5	24.4	24.8	0.9	-0.3
Cc1ccc2nc(-c3ccc(NC(=S)NC(=O)C(C)C)cc3)sc2c1	-19.8	-3.9	x	7.5	1.9	0.3
Brc1ccc(CN2CCN(c3ccccn3)CC2)s1	5.7	85.5*	x	0.9	5.2	-0.2
O=C(C1CCCN(Cc2cccs2)C1)N1CCCCCC1 (stereo not drawn)	-2.3	18.2	x	7.6	5.1	0.3
O=C(Cn1sc2ccccc2c1=O)NC12CC3CC(CC(C3)C1)C2	40.8*	43.9	x	39.0	4.8	1.3
O=C(CN(C(=O)c1ccccc1Cl)N1C(=O)CCCC1=O)c1ccc(Cl)cc1	-3.3	-3.3	9.4	0.6	3.0	0.8
c1ccc2c(CSc3nnc(-c4ccncc4)o3)cccc2c1	11.0	78.0*	x	-0.1	-12.3	-1.0
Cc1ccccc1C(=O)Nc1ccc2c(C#N)c3nc4ccccc4nc3n2c1	21.0	89.0*[fluorescence artefact?]	13.3	31.5	2.9	-0.8
CCOCCCNC(=O)c1c[nH]c2ccc(OCC)cc2c1=O	2.4	10.2	11.6	21.2	-1.6	0.5
N#Cc1cc2cc3c(cc2nc1NCCNC(=S)NCCCN1CCOCC1)OCO3	2.2	0.2	1.4	74.3*	-4.3	-1.1
CN1CCOCCOCCN(C)C(=O)N2CCOCCOCCN(CCOCC2)C1=O	x	x	x	0.9	-1.4	3.6*
CC(C)CCN(CCC(C)C)C(=O)Cc1c(O)c2ccccc2[nH]c1=O	0.3	-4.3	16.2	15.7	-2.0	1.4
CCc1cccc2c1NC(=O)C2(O)CC(=O)c1cccs1 (stereo not drawn)	0.6	-5.3	4.4	-18.4	2.0	-0.7
CCCNC(=O)c1cc2cc([N+](=O)[O-])ccc2s1	4.2	-5.2	10.2	8.5	5.1	2.4
Cc1c(-c2ccccc2)[n+](=O)c(-c2ccc(Cl)cc2)c(C)n1[O-]	-3.8	-4.1	13.3	-77.9	0.8	-0.9
CC(=O)N(O)CCCCCNC(=O)CCC(=O)N(O)CCCCCNC(=O)CCC(=O)N(O)CCCCCN	2.8	71.2*[fluorescence artefact?]	16.2	-0.1	-0.8	0.8
CC(=O)C1=C(O)C(=O)N(c2ccc(S(=O)(=O)Nc3nccs3)cc2)C1c1ccc(F)cc1 (stereo not drawn)	26.1	-2.2	21.8	22.1	5.3	1.0
CCOC(=O)c1ccc(NC(=O)c2ccccc2N(C)S(=O)(=O)c2ccccc2)cc1	7.1	2.1	12.6	2.0	-3.4	-1.0

Screens (PubChem BioAssay)
